The source made the active and inactive calls. No cut-off for these calls is given here.

What is called IC50 is the concentration at which inhibition is half-maximal. Low values mean greater potency in that assay, high ones weaker potency in that assay.

What all share (format): functional, cell-based
Assay [1] deals with HL-60. Kind of assay: Cytotoxicity against human HL60 cells by MTT assay. In outline: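 HL-60 cells grown in suspension in RPMI-1640 with 10% heat-inactivated FBS, penicillin 100 units/mL and streptomycin 100 μg/mL, at 37 °C in humidified 95% air/5% CO2. Density kept below 1 × 10^6 cells/mL. Viability read by MTT; IC50 (μM) given as mean ± spread.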
A general note: Tetrazolium assays rely on reduction of a dye to a coloured formazan, in cell work by metabolically active cells.

In assay [2] the test system is HL-60. Description: Induction of apoptosis in human HL60 cells assessed as activation of caspase 3 after 12 hrs. In a few lines: (§1)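 HL-60 cells exposed to increasing concentrations for 12 h, then harvested. Cytosolic or total lysates assayed with colorimetric substrates, DEVD-pNA for caspase-3 and IETD-pNA for caspase-8. Activity expressed as x-fold over untreated control. A representative experiment run in duplicate.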

For assay [3], the system named is HL-60. Description: Induction of apoptosis in human HL60 cells assessed as nuclear chromatin condensation by Hoechst 33258 based fluorescent microscopy. In a few lines: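 HL-60 cells cultured 12 h without or with the indicated doses, then stained with Hoechst 33258. Condensed/fragmented chromatin scored by fluorescence microscopy as the percentage of apoptotic cells. Etoposide 10 μM as positive control. Points are the average (±SE) of triplicates from a representative experiment.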

Assay [4] concerns HL-60. Kind of assay: Induction of apoptosis in human HL60 cells assessed as accumulation […] at 30 uM after 12 hrs by flow cytometry. In a few lines: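 HL-60 cells incubated at 30 μM for 12 h. DNA content analysed by flow cytometry to follow the diploid-to-hypodiploid shift and the cell-cycle phase distribution.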
Assay [5] concerns HL-60. Kind of assay: Induction of apoptosis in human HL60 cells assessed as cleavage of PARP-1 after 12 hrs by Western blot analysis. In a few lines:
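HL-60 cells treated for 12 h at the indicated concentrations. Total lysates immunoblotted with a PARP-1 monoclonal antibody that detects the native 116 kDa and cleaved 85 kDa forms. Etoposide 10 μM served as positive control.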
On the technique in general: In western blotting, separated proteins are transferred to a membrane and probed.

Assay [6] deals with HL-60. Description: Induction of apoptosis in human HL60 cells assessed as activation of caspase 8 at after 12 hrs. In a few lines: as §1

Take `CC(=O)OC/C1=C/CC[C@@]2(C)O[C@@H]2[C@@H](OC(C)=O)[C@@H](C(C)C)[C@H](OC(C)=O)C1`: the IC50 in the assay with HL-60 [1] is 298 µM.
Same read-out and setting: the result for `CC(=O)O[C@@H]1/C=C(\C)CC[C@H]2O[C@@]2(C=O)C[C@@H](OC(C)=O)[C@@H]1C(C)C` [PULICANARAL A] reads 115 µM; that for `CC(=O)O[C@H]1[C@@H](C(C)C)[C@H](OC(C)=O)C[C@]2(C=O)O[C@@H]2CC[C@@]2(C)O[C@@H]12` [PULICANARAL B], 264 µM; that for `C=C1CC[C@@H](C(C)C)[C@H]2[C@@H]1CC[C@@H]2C(=O)CO` [PULIOPLOPANONE A], 242 µM.
For `C=C1CC/C=C(/COC(C)=O)C[C@@H](OC(C)=O)[C@H](C(C)C)[C@H](OC(C)=O)C1=O` [TRIACETOXY PULICANONE], the result with HL-60 [2], with HL-60 [4], in the assay with HL-60 [5] and with HL-60 [6] was Active. In the assay with HL-60 [1], this compound displayed an IC50 of 20 µM. In addition, the Activity result in the assay on HL-60 [3] is “Dose-dependent effect”.

The values above are taken from ChEMBL document CHEMBL1158730, “Sesquiterpenoids from Pulicaria canariensis and their cytotoxic activities” (J Nat Prod, 2005).
